Compound activity deposited in PubChem BioAssay by The Scripps Research Institute Molecular Screening Center.
Rows were chosen to be rich in hits. Some 2% of all compounds tested hit in one or more screens of this group.
EBNA-1 inhibitor – blocks EBNA-1 binding to DNA | EBNA-1 DNA binding, fluorescence polarization | AID 1950 | inhibition, % at 14.8 µM | actives 0.34% (n = 300,000); in the data active = inhibition above about 28%
ZTA counter – ZTA (EBV) inhibition in EBNA-1 counter-screen; AID 2234; P03206; actives 0.15% (n = 320,000); ZTA-DNA binding, fluorescence polarization; inhibition, % at 11 µM; in the data active = inhibition above about 33%
Target sequence (P03206 whole entry, looked up): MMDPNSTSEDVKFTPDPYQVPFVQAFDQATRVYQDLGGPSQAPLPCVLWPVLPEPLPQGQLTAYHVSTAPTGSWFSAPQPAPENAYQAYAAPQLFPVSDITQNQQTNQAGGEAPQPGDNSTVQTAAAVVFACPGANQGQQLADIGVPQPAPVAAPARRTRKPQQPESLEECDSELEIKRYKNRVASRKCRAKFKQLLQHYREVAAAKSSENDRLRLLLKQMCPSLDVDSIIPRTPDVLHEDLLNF
GPR7 antagonist – antagonists of human GPR7 (neuropeptides B/W receptor 1); P48145; GPR7-expressing cells, fluorescence antagonist assay; inhibition, % at 4.4 µM; actives 1.1% (n = 290,000); in the data active = inhibition above about 16%, passing the limit was not always enough;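 note: cells stimulated with the agonist NPW; 0% = agonist with vehicle and 100% = vehicle without agonist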
NS3 helicase inh – HCV NS3 helicase inhibition. NS3 helicase DNA unwinding, Cy5 molecular beacon fluorescence. inhibition, % at 10.9 µM. actives 0.56% (n = 290,000);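 active = inhibition above the mean of all tested compounds plus 3 SD, set per campaign, cut at about 35% in these data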;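 note: 0% = DMSO wells and 100% = thioflavine S control wells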
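System: NS3 helicase fragment of HCV / Schedule: 1 h at 25 °C / Control set: DMSO alone as 0% and 110 µM thioflavine S as 100% / Reagent: Cy5/quencher beacon DNA duplex and ATP to start / Technique: Cy5 fluorescence / Replication: singlicate / Evaluation: % inhibition of end-to-start signal ratio versus controls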
DNA FID counter – displaces DNA intercalator in HCV helicase counter-screen | DNA fluorescent intercalator displacement, fluorescence | inhibition, % at 7.9 µM | actives 0.17% (n = 290,000) | AID 1845; in the data active = inhibition above about 37%;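 note: 0% = vehicle and 100% = reference compound; higher means more ethidium bromide displaced from hairpin DNA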
GPR7 antag conf – human GPR7 antagonism, confirmation assay; shares compounds with GPR7 antagonist; GPR7-expressing cells, calcium fluorescence antagonist mode; inhibition, % at 4.4 µM; actives 52% (n = 2,400); AID 1952; in the data active = inhibition above about 24%;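 note: stimulated with the GPR7 agonist NPW; 0% = agonist plus vehicle and 100% = vehicle alone without agonist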
MCHR1 antag – MCHR1 (human) antagonism in GPR7 counter-screen; shares compounds with GPR7 antagonist; MCHR1-expressing cells, fluorescence antagonist assay; inhibition, % at 4.4 µM; actives 62% (n = 2,400); AID 2148; in the data active = inhibition above about 22%;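 note: 0% = vehicle with agonist and 100% = vehicle without agonist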
The depositor's hits bear a star.

What do the screens show for `CC(=O)/C(N=Nc1c(C)n(C)n(-c2ccccc2)c1=O)=C(\C)O`?
EBNA-1 inhibitor: -6.7; ZTA counter: -1.3; GPR7 antagonist: 27.8*; NS3 helicase inh: 16.6; DNA FID counter: -3.1; GPR7 antag conf: 0.5; MCHR1 antag: -3.5

What do the screens show for `CCOc1ccc(-c2nnc(N)s2)cc1`?
EBNA-1 inhibitor: 5.4; ZTA counter: 5.4; GPR7 antagonist: 29.0*; NS3 helicase inh: -6.6; DNA FID counter: 0.5; GPR7 antag conf: -3.8; MCHR1 antag: -4.3

Results for Cc1cccc(N(CC(=O)Nc2ccccc2F)S(C)(=O)=O)c1 ?
EBNA-1 inhibitor: -15.8; ZTA counter: -27.0; GPR7 antagonist: 26.9*; NS3 helicase inh: 20.2; DNA FID counter: -8.2; GPR7 antag conf: 9.7; MCHR1 antag: 3.7

How did O=C(NC1CCOCC1)C1CCC(=O)N(Cc2cccc(C(F)(F)F)c2)C1 (stereo unspecified) do in these assays?
EBNA-1 inhibitor: 1.7; ZTA counter: 3.8; GPR7 antagonist: -6.4; NS3 helicase inh: -1.9; DNA FID counter: -5.0

What do the screens show for `CCN(CC(=O)NC1CCCC1)S(=O)(=O)c1ccc(Br)cc1`?
EBNA-1 inhibitor: 0.2; ZTA counter: -6.0; GPR7 antagonist: -8.9; NS3 helicase inh: 2.7; DNA FID counter: -21.2

What do the screens show for `CCCc1cc(C(=O)Nc2ccc(F)c(Cl)c2)no1`?
EBNA-1 inhibitor: 3.4; ZTA counter: 4.8; GPR7 antagonist: 28.9*; NS3 helicase inh: -4.6; DNA FID counter: -9.3; GPR7 antag conf: 32.7*; MCHR1 antag: 30.2*

Results for CCOC(=O)N1CCN(S(=O)(=O)c2ccc(C(=O)N(CCCN(C)C)c3nc4ccc(CC)cc4s3)cc2)CC1 ?
EBNA-1 inhibitor: 7.5; ZTA counter: -5.4; GPR7 antagonist: 28.2*; NS3 helicase inh: -36.6; DNA FID counter: 33.9; GPR7 antag conf: 39.4*; MCHR1 antag: 17.3

What do the screens show for `CC(=O)C1=C(c2ccccc2)NC(=S)NC1c1cc(Cl)c(OC(C)C)c(Cl)c1` (stereo unspecified)?
EBNA-1 inhibitor: 4.2; ZTA counter: 8.3; GPR7 antagonist: 28.7*; NS3 helicase inh: 6.2; DNA FID counter: -19.2; GPR7 antag conf: 56.2*; MCHR1 antag: 57.5*

Results for COCCC(=O)N1CCC(n2nccc2NC(=O)c2ccccc2C)CC1 ?
EBNA-1 inhibitor: -12.9; ZTA counter: -4.9; GPR7 antagonist: 0.1; NS3 helicase inh: 1.5; DNA FID counter: -5.0

What do the screens show for `COc1ccccc1OCC(=O)Nc1c2c(nn1-c1ccccc1)CS(=O)(=O)C2`?
EBNA-1 inhibitor: 20.7; ZTA counter: 2.2; GPR7 antagonist: 23.3*; NS3 helicase inh: 4.6; DNA FID counter: -25.4; GPR7 antag conf: 0.7; MCHR1 antag: 4.3

How did N#C/C(=C\c1cn(CCOc2ccccc2)c2ccccc12)C(=O)NCc1ccco1 do in these assays?
EBNA-1 inhibitor: 13.0; ZTA counter: -4.5; GPR7 antagonist: -19.8; NS3 helicase inh: -0.3; DNA FID counter: 2.5

What do the screens show for `Cc1ccc(NCC(=O)N/N=C/c2ccc(OC(=O)c3ccco3)cc2)cc1`?
EBNA-1 inhibitor: 8.1; ZTA counter: 12.6; GPR7 antagonist: 30.5*; NS3 helicase inh: -4.6; DNA FID counter: -6.5; GPR7 antag conf: 30.7*; MCHR1 antag: 11.2

What do the screens show for `COc1ccc(NC2=C(Cl)C(=O)N(CCc3ccccc3)C2=O)cc1`?
EBNA-1 inhibitor: 2.2; ZTA counter: 3.6; GPR7 antagonist: 0.5; NS3 helicase inh: -16.0; DNA FID counter: -1.5

How did CCCC(=O)Nc1ccc2c(c1)Cc1ccccc1-2 do in these assays?
EBNA-1 inhibitor: -2.3; ZTA counter: -11.2; GPR7 antagonist: 25.2*; NS3 helicase inh: -4.1; DNA FID counter: -10.9; GPR7 antag conf: 14.2; MCHR1 antag: 23.9*

How did Oc1ccccc1N1CCN(c2nnnn2-c2ccccc2)CC1 do in these assays?
EBNA-1 inhibitor: 19.4; ZTA counter: 1.9; GPR7 antagonist: 0.4; NS3 helicase inh: -6.2; DNA FID counter: -22.8
